One assay has as its system HCT-116. Description: Antiproliferative activity against human HCT116 cell line. It is filed as functional.
The subject of a further assay is MDA-MB-435. Description: Antiproliferative activity against human MDA-MB-435 cell line. In kind it is functional.
In another assay the test system is UACC-62. Nature of the assay: Antiproliferative activity against human UACC62 cell line. It is filed as functional.
The test system of a further assay is DU-145. Description: Antiproliferative activity against human DU145 cell line. In kind it is functional.
The subject of the next assay is SN12C. Nature of the assay: Antiproliferative activity against human SN12C cell line. It is filed as functional.
The next assay relates to SF-539. Description: Antiproliferative activity against human SF539 cell line. In kind it is functional.
In another assay the test system is OVCAR-3. Description: Antiproliferative activity against human OVCAR-3 cell line. In kind it is functional.
A further assay deals with HOP-62. Description: Antiproliferative activity against human HOP62 cell line. It is filed as functional.
Assay [1] concerns Panel (12 tumour cell lines). Nature of the assay: Net cell kill in ip dosed mouse implanted with 12 human tumor cell lines. It is filed as functional, organism-based.
In assay [2] the target is T1, DNA topoisomerase 1 (Homo sapiens) (UniProt P11387).
T1 sequence (whole entry): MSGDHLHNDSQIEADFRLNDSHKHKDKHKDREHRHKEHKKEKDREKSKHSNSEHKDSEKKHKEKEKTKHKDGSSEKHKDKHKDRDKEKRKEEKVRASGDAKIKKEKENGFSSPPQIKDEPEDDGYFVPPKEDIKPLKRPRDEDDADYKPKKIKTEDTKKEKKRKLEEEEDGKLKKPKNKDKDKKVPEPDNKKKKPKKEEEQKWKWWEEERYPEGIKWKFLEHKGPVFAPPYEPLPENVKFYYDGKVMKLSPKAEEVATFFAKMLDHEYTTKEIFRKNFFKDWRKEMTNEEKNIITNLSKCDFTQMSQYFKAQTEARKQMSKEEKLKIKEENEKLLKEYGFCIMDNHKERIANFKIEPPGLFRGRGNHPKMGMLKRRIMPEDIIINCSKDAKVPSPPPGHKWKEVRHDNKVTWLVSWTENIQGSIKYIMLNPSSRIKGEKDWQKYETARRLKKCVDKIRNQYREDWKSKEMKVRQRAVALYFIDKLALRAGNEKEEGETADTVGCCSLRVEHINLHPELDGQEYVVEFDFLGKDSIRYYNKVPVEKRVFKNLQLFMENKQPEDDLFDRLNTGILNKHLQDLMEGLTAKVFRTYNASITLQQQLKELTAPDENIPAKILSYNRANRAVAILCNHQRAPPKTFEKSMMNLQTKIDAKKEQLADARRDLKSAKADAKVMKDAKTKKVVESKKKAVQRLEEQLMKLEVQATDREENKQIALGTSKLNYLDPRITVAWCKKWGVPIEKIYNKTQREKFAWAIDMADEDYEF
Nature of the assay: Inhibition of human recombinant Top1-mediated DNA cleavage upto 10 uM. In outline:
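Baculovirus-purified human recombinant Top1. Substrate: 161 bp PvuII/HindIII fragment of pBluescript SK(-), 3′-end labeled with [α-32P]-dGTP by Klenow fill-in, about 50 000 dpm per reaction. Compounds up to 10 µM, 22 °C for 30 min; stopped with 0.5% SDS (final). Denaturing 16% polyacrylamide/7 M urea gels, phosphorimaging. Cleavage scored semiquantitatively (+ to ++++) against a reference indenoisoquinoline and 1 µM camptothecin.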

Broadly, the GI50 is the concentration that inhibits growth by half. A high value points to less potent growth inhibition.

Active and inactive are the calls of the source. No cut-off for these calls is given here.

As to `O=C1c2ccccc2-c2c1c1ccccc1c(=O)n2CCCNCCCCNCCCn1c2c(c3ccccc3c1=O)C(=O)c1ccccc1-2`, the GI50 in the assay with HCT-116 was under 5 nM; in the assay with MDA-MB-435, 676 nM; in the assay on UACC-62 it was 562 nM; with DU-145, 234 nM; with SN12C, under 5 nM; with SF-539, 251 nM. The GI50 in the assay on OVCAR-3 turned out to be 135 nM; in the assay on HOP-62, 525 nM. Besides, in assay [1], the result was inactive. For the same molecule, in assay [2], the result was Active.
Take `O=C1c2ccccc2-c2c1c1ccccc1c(=O)n2CCNCCCNCCn1c2c(c3ccccc3c1=O)C(=O)c1ccccc1-2`: the GI50 with HCT-116 was under 5 nM; with MDA-MB-435 it was 24 nM; in the assay with UACC-62 it was 182 nM; with DU-145, 79 nM; with SN12C, under 5 nM; with SF-539, 155 nM. Moreover, the GI50 was determined as 93 nM with OVCAR-3 and 339 nM in the assay on HOP-62. For the same molecule, in assay [1], the result was inactive. Moreover, the outcome in assay [2] was Active.

These data come from ChEMBL document CHEMBL1145341, “Synthesis and biological evaluation of bisindenoisoquinolines as topoisomerase I inhibitors” (2006).
